Reference: ChEMBL document CHEMBL4270642, “Boronic ester-linked macrocyclic lipopeptides as serine protease inhibitors targeting Escherichia coli type I signal peptidase” (Eur J Med Chem, 2018)
Converted amounts (≈) assume the structure as drawn.

Key:
[1] = target: Signal peptidase I (Escherichia coli K-12) (UniProt P00803); experiment: Inhibition of Escherichia coli type 1 signal peptidase lepB assessed as residual activity at 5 uM preincubated for 10 mins followed by Dabcyl-VGGTATAYGAFSRPGLE-(EDANS)-OH substrate addition measured after 2 hrs by FRET based assay (reference value: 100%)
Procedure, shortened: (§1)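 EcLepB (about 50 nM estimated) preincubated 10 min with compound. Reaction started with Dabcyl/EDANS FRET peptide at 8 µM final (Km 20 µM). Fluorescence followed continuously at 535 nm, 22 °C, for 2 h. Cleavage rates plotted against inhibitor concentration; IC50 from non-linear regression of sigmoidal dose-response curves.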

HepG2 = experiment: Cytotoxicity against human HepG2 cells after 72 hrs by FMSA; format: cell-based; conditions: HepG2, 72 h
Procedure, shortened: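 HepG2 (ATCC) grown in EMEM with 10% FBS, pen/strep, 2 mM L-glutamine, used up to 20 passages. Seeded at 1000 cells/well, cultured overnight, then dosed acoustically from DMSO stocks. Eight two-fold dilutions in duplicate from top 64 or 32 µM; 72 h at 37 °C, 5% CO2. Fluorescein diacetate hydrolysis read at ex 485/em 530 nm; IC50 by non-linear regression.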

[2] = target: Signal peptidase I (Escherichia coli K-12) (UniProt P00803); experiment: Inhibition of Escherichia coli type 1 signal peptidase lepB assessed as residual activity at 0.0098 uM preincubated for 10 mins followed by Dabcyl-VGGTATAYGAFSRPGLE-(EDANS)-OH substrate addition measured after 2 hrs by FRET based assay (reference value: 100%); procedure, shortened: as §1
Escherichia coli [3] = experiment: Antibacterial activity against Escherichia coli ATCC 25922 after 16 to 20 hrs by broth microdilution method; format: functional
Procedure, shortened: (§2)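 Broth microdilution in cation-adjusted Mueller-Hinton II per EUCAST/CLSI; two-fold compound series 64 down to 0.25 µg/mL final. Inoculum from fresh colonies (non-selective agar, 18-24 h, 35 ± 2 °C), adjusted to 0.5 McFarland, diluted to about 5 × 10^5 CFU/mL final. Static incubation 16-20 h at 35 ± 2 °C; MIC read visually as complete growth inhibition against medium-only wells.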

[4] = target: Signal peptidase I (Escherichia coli K-12) (UniProt P00803); experiment: Inhibition of Escherichia coli type 1 signal peptidase lepB assessed as residual activity at 2.5 uM preincubated for 10 mins followed by Dabcyl-VGGTATAYGAFSRPGLE-(EDANS)-OH substrate addition measured after 2 hrs by FRET based assay (reference value: 100%); procedure, shortened: as §1
[5] = target: Signal peptidase I (Escherichia coli K-12) (UniProt P00803); experiment: Inhibition of Escherichia coli type 1 signal peptidase lepB assessed as residual activity at 10 uM preincubated for 10 mins followed by Dabcyl-VGGTATAYGAFSRPGLE-(EDANS)-OH substrate addition measured after 2 hrs by FRET based assay (reference value: 100%); procedure, shortened: as §1
Pseudomonas aeruginosa [6] = experiment: Antibacterial activity against Pseudomonas aeruginosa PAO1 after 16 to 20 hrs by broth microdilution method; format: functional; procedure, shortened: as §2
Klebsiella pneumoniae = experiment: Antibacterial activity against Klebsiella pneumoniae ATCC 13883 after 16 to 20 hrs by broth microdilution method; format: functional; procedure, shortened: as §2
[7] = Hemolytic activity in human RBC at 100 uM after 45 mins by spectrophotometric method relative to control; format: ADME, cell-based, Erythrocyte; conditions: red blood cells (erythrocytes), read-out: Activity
Procedure, shortened: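 Heparinized human blood; red cells washed three times in Tyrode buffer pH 7.4. Compound at 100 µM final with 1% DMSO and 50% RBC, shaken (250 rpm) 45 min at 37 °C. Cells pelleted (1000 × g, 10 min); supernatant haemoglobin at 540 nm. Percent lysis relative to buffer-only and 2% Triton X-100 controls.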

[8] = target: Signal peptidase I (Escherichia coli K-12) (UniProt P00803); experiment: Inhibition of Escherichia coli type 1 signal peptidase lepB assessed as residual activity at 0.0024 uM preincubated for 10 mins followed by Dabcyl-VGGTATAYGAFSRPGLE-(EDANS)-OH substrate addition measured after 2 hrs by FRET based assay (reference value: 100%); procedure, shortened: as §1
[9] = target: Signal peptidase I (Escherichia coli K-12) (UniProt P00803); experiment: Inhibition of Escherichia coli type 1 signal peptidase lepB assessed as residual activity at 0.0049 uM preincubated for 10 mins followed by Dabcyl-VGGTATAYGAFSRPGLE-(EDANS)-OH substrate addition measured after 2 hrs by FRET based assay (reference value: 100%); procedure, shortened: as §1
[10] = target: Signal peptidase I (Escherichia coli K-12) (UniProt P00803); experiment: Inhibition of Escherichia coli type 1 signal peptidase lepB assessed as residual activity at 0.0391 uM preincubated for 10 mins followed by Dabcyl-VGGTATAYGAFSRPGLE-(EDANS)-OH substrate addition measured after 2 hrs by FRET based assay (reference value: 100%); procedure, shortened: as §1
[11] = target: Signal peptidase I (Escherichia coli K-12) (UniProt P00803); experiment: Inhibition of Escherichia coli type 1 signal peptidase lepB assessed as residual activity at 0.0006 uM preincubated for 10 mins followed by Dabcyl-VGGTATAYGAFSRPGLE-(EDANS)-OH substrate addition measured after 2 hrs by FRET based assay (reference value: 100%); procedure, shortened: as §1
[12] = target: Signal peptidase I (Escherichia coli K-12) (UniProt P00803); experiment: Inhibition of Escherichia coli type 1 signal peptidase lepB assessed as residual activity at 0.0781 uM preincubated for 10 mins followed by Dabcyl-VGGTATAYGAFSRPGLE-(EDANS)-OH substrate addition measured after 2 hrs by FRET based assay (reference value: 100%); procedure, shortened: as §1
[13] = target: Signal peptidase I (Escherichia coli K-12) (UniProt P00803); experiment: Inhibition of Escherichia coli type 1 signal peptidase lepB assessed as residual activity at 1.25 uM preincubated for 10 mins followed by Dabcyl-VGGTATAYGAFSRPGLE-(EDANS)-OH substrate addition measured after 2 hrs by FRET based assay (reference value: 100%); procedure, shortened: as §1
[14] = target: Signal peptidase I (Escherichia coli K-12) (UniProt P00803); experiment: Inhibition of Escherichia coli type 1 signal peptidase lepB assessed as residual activity at 0.0012 uM preincubated for 10 mins followed by Dabcyl-VGGTATAYGAFSRPGLE-(EDANS)-OH substrate addition measured after 2 hrs by FRET based assay (reference value: 100%); procedure, shortened: as §1
[15] = target: Signal peptidase I (Escherichia coli K-12) (UniProt P00803); experiment: Inhibition of Escherichia coli type 1 signal peptidase lepB assessed as residual activity at 0.625 uM preincubated for 10 mins followed by Dabcyl-VGGTATAYGAFSRPGLE-(EDANS)-OH substrate addition measured after 2 hrs by FRET based assay (reference value: 100%); procedure, shortened: as §1
Pseudomonas aeruginosa [16] = experiment: Antibacterial activity against efflux defective Pseudomonas aeruginosa PAO750 after 16 to 20 hrs by broth microdilution method; format: functional; procedure, shortened: as §2
Escherichia coli [17] = experiment: Antibacterial activity against Escherichia coli D22 CGSG 5163 harboring Ips mutant after 16 to 20 hrs by broth microdilution method; format: functional
Procedure, shortened: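 Broth microdilution in cation-adjusted Mueller-Hinton II broth, following EUCAST and CLSI guidelines. Two-fold series at final concentrations 64 down to 0.25 µg/mL, with medium-only and growth controls. Inoculum from fresh colonies (18-24 h, 35 °C ± 2 °C) adjusted to 0.5 McFarland, final ≈5 × 10^5 CFU/mL. Plates incubated unshaken 16-20 h at 35 °C ± 2 °C. MIC read visually as complete inhibition of growth.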

Acinetobacter baumannii = experiment: Antibacterial activity against Acinetobacter baumannii ATCC 19606 after 16 to 20 hrs by broth microdilution method; format: functional; conditions: ATCC 19606 = CIP 70.34 = JCM 6841; procedure, shortened: as §2
Signal peptidase I = Signal peptidase I (Escherichia coli K-12, UniProt P00803); experiment: Inhibition of Escherichia coli type 1 signal peptidase lepB preincubated for 10 mins followed by Dabcyl-VGGTATAYGAFSRPGLE-(EDANS)-OH substrate addition measured after 2 hrs by FRET based assay; procedure, shortened: as §1
Escherichia coli [18] = experiment: Antibacterial activity against tolC deficient Escherichia coli CH3130 after 16 to 20 hrs by broth microdilution method; format: functional; procedure, shortened: as §2
[19] = target: Signal peptidase I (Escherichia coli K-12) (UniProt P00803); experiment: Inhibition of Escherichia coli type 1 signal peptidase lepB assessed as residual activity at 0.0195 uM preincubated for 10 mins followed by Dabcyl-VGGTATAYGAFSRPGLE-(EDANS)-OH substrate addition measured after 2 hrs by FRET based assay (reference value: 100%); procedure, shortened: as §1
[20] = target: Signal peptidase I (Escherichia coli K-12) (UniProt P00803); experiment: Inhibition of Escherichia coli type 1 signal peptidase lepB assessed as residual activity at 0.1563 uM preincubated for 10 mins followed by Dabcyl-VGGTATAYGAFSRPGLE-(EDANS)-OH substrate addition measured after 2 hrs by FRET based assay (reference value: 100%); procedure, shortened: as §1
[21] = target: Signal peptidase I (Escherichia coli K-12) (UniProt P00803); experiment: Inhibition of Escherichia coli type 1 signal peptidase lepB assessed as residual activity at 0.3125 uM preincubated for 10 mins followed by Dabcyl-VGGTATAYGAFSRPGLE-(EDANS)-OH substrate addition measured after 2 hrs by FRET based assay (reference value: 100%); procedure, shortened: as §1
Staphylococcus aureus = experiment: Antibacterial activity against Staphylococcus aureus ATCC 29213 after 16 to 20 hrs by broth microdilution method; format: functional; procedure, shortened: as §2

Sequence of Signal peptidase I (P00803 whole entry): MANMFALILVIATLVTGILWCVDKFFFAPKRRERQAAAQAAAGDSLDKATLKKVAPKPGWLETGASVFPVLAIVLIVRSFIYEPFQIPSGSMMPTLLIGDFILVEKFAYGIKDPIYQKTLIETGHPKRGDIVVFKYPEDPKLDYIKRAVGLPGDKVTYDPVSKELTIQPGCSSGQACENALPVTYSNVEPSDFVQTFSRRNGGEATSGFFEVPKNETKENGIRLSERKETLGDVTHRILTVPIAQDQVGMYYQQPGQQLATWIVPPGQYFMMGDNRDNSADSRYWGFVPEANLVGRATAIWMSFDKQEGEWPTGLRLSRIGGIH
Sequence of Signal peptidase I (Escherichia coli K-12) (P00803 whole entry): as above

SMILES | Activity [1] [%] | IC50 (HepG2) [nM] | Activity [2] [%] | MIC (Escherichia coli [3]) [µg/mL] | Activity [4] [%] | Activity [5] [%] | MIC (Pseudomonas aeruginosa [6]) [µg/mL] | MIC (Klebsiella pneumoniae) [µg/mL] | hemolysis at 0.75 h, 100 µM [7] [%] | Activity [8] [%] | Activity [9] [%] | Activity [10] [%] | Activity [12] [%] | Activity [13] [%] | Activity [14] [%] | Activity [15] [%] | MIC (Pseudomonas aeruginosa [16]) [µg/mL] | MIC (Escherichia coli [17]) [µg/mL] | MIC (Acinetobacter baumannii) [µg/mL] | IC50 (Signal peptidase I) [nM] | further results
CCCCCCc1ccc(-c2ccc(C(=O)N[C@@H](CCCNC(=N)N)C(=O)N[C@H](C(=O)N[C@@H](C)C(=O)N[C@H]3Cc4cn(nn4)CCCN4C[C@@H]5OB(O[C@@H]5C4)[C@H](C)NC3=O)[C@@H](C)O)cc2)cc1 | 27.7 | 2400 | 101 | 16 (≈ 17.3 µM) | 32.8 | 22.9 | > 64 | 16 (≈ 17.3 µM) | 21 | 102 | 105 | 76.8 | 46.5 | 35.7 | 106 | 36 | 32 (≈ 34.5 µM) | 8 (≈ 8.63 µM) | 16 (≈ 17.3 µM) | 41 | Activity [11]: 108%; MIC (Escherichia coli [18]): 4 µg/mL (≈ 4.32 µM); Activity [19]: 97.2%; Activity [20]: 41.7%; Activity [21]: 39.1%; MIC (Staphylococcus aureus): 16 µg/mL (≈ 17.3 µM)
CCCCCCc1ccc(-c2c[nH]c3ccc(C(=O)N[C@@H](CCCN)C(=O)N[C@H](C(=O)N[C@@H](C)C(=O)N[C@H]4Cc5cn(nn5)CCO[C@@H]5C[C@@H]6OB(O[C@@H]6C5)[C@H](C)NC4=O)[C@@H](C)O)cc23)cc1 | -6.8 | 23700 | 98.5 | 32 (≈ 34.6 µM) | 2.9 | -19.8 | 64 (≈ 69.2 µM) | 64 (≈ 69.2 µM) | 2.8 | 108 | 99.5 | 94.2 | 78.1 | 8.1 | 106 | 20.4 | 64 (≈ 69.2 µM) | 16 (≈ 17.3 µM) | 64 (≈ 69.2 µM) | 225 | MIC (Escherichia coli [18]): 32 µg/mL (≈ 34.6 µM); Activity [19]: 101%; Activity [20]: 58.5%; Activity [21]: 42.8%; MIC (Staphylococcus aureus): 16 µg/mL (≈ 17.3 µM)
C[C@@H]1NC(=O)[C@@H](NC(=O)[C@H](C)NC(=O)[C@@H](NC(=O)[C@H](CCCN)NC(=O)C#Cc2ccc(-c3ccccc3)cc2)[C@@H](C)O)Cc2cn(nn2)CCO[C@@H]2C[C@@H]3OB1O[C@@H]3C2 | 13.5 | 28200 | 99 | > 64 | 17.8 | 6.8 | > 64 | > 64 | 0.01 | 106 | 97.1 | 89.3 | 73.1 | 22.5 | 103 | 25.8 | > 64 | > 64 | > 64 | 227 | MIC (Escherichia coli [18]): > 64 µg/mL; Activity [19]: 98.2%; Activity [20]: 58.2%; Activity [21]: 30%; MIC (Staphylococcus aureus): 32 µg/mL (≈ 38.8 µM)
